Measured values taken from ChEMBL document CHEMBL4376872, “Scaffold Hopping of Natural Product Evodiamine: Discovery of a Novel Antitumor Scaffold with Excellent Potency against Colon Cancer” (J Med Chem, 2020).
Activity calls are given as the source filed them. The calls are words filed in the database; no cut-off is given here.

Key:
MDA-MB-435 = assay: Antiproliferative activity against human MDA-MB-435 cells assessed as reduction in cell viability incubated for 72 hrs by CCK8 assay; assay type: functional, cell-based; conditions: MDA-MB-435, 72 h
HCT-116 = assay: Antiproliferative activity against human HCT116 cells assessed as reduction in cell viability incubated for 72 hrs by CCK8 assay; assay type: functional, cell-based; conditions: HCT-116, 72 h
A549 = assay: Antiproliferative activity against human A549 cells assessed as reduction in cell viability incubated for 72 hrs by CCK8 assay; assay type: functional, cell-based; conditions: A549, 72 h
BEL-7404 tumor cell line = assay: Antiproliferative activity against human Bel7404 cells assessed as reduction in cell viability incubated for 72 hrs by CCK8 assay; assay type: functional, cell-based; conditions: BEL-7404, 72 h
[1] = Antiproliferative activity against human SW579 cells assessed as reduction in cell viability incubated for 72 hrs by CCK8 assay; assay type: functional, cell-based; conditions: SW579, 72 h
K562 = assay: Antiproliferative activity against human K562 cells assessed as reduction in cell viability incubated for 72 hrs by CCK8 assay; assay type: functional, cell-based; conditions: K562, 72 h
[2] = Antiproliferative activity against human MV-3 cells assessed as reduction in cell viability incubated for 72 hrs by CCK8 assay; assay type: functional, cell-based; conditions: MV-3, 72 h
[3] = molecular target: T1, DNA topoisomerase 1 (Escherichia coli (strain K12)) (UniProt P06612); assay: Poison activity at Escherichia coli Top1 assessed as increase in […] band intensity at 100 uM using supercoiled pUC19 plasmid DNA as substrate incubated for 30 mins by agarose gel electrophoresis analysis
T1 sequence (whole entry): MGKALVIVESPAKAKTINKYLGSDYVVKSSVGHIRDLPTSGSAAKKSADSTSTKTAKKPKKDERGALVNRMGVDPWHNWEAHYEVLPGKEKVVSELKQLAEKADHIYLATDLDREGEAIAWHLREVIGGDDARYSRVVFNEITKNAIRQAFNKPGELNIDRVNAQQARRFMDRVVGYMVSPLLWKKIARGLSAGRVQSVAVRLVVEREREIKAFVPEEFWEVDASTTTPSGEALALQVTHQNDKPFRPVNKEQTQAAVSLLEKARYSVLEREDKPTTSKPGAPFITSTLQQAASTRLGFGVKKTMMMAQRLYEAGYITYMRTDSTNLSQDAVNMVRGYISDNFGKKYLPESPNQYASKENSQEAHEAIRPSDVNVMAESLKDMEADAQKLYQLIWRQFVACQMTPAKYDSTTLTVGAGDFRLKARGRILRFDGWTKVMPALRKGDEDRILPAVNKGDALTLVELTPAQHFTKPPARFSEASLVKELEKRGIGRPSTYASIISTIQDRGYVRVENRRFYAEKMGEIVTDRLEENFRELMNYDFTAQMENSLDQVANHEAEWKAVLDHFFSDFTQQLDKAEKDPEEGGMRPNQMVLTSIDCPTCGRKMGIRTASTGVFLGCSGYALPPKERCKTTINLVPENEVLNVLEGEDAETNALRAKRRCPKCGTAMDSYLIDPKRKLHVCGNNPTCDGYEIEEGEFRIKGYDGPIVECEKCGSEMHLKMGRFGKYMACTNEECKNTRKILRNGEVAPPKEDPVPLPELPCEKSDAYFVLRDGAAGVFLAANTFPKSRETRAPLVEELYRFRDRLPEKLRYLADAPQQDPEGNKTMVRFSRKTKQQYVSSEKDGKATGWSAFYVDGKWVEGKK
Summary of the method: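 Supercoiled pUC19 plasmid DNA incubated with Top1 and test compound at 100, 50, 25 and 12.5 μM. Lanes: DNA alone, DNA + Top1, and DNA + Top1 + camptothecin (100 μM) as reference. Products resolved on gel to follow Top1-mediated relaxation.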

PC-3 = assay: Antiproliferative activity against human PC3 cells assessed as reduction in cell viability incubated for 72 hrs by CCK8 assay; assay type: functional, cell-based; conditions: PC-3, 72 h
SK-HEP1 = assay: Antiproliferative activity against human SKHEP1 cells assessed as reduction in cell viability incubated for 72 hrs by CCK8 assay; assay type: functional, cell-based; conditions: SK-HEP1, 72 h
NCI-H446 = assay: Antiproliferative activity against human NCI-H446 cells assessed as reduction in cell viability incubated for 72 hrs by CCK8 assay; assay type: functional, cell-based; conditions: NCI-H446, 72 h
[4] = molecular target: DNA topoisomerase 2-alpha (Homo sapiens) (UniProt P11388); assay: Inhibition of human Top2alpha assessed as decrease in relaxation of supercoiled pBR322 plasmid DNA at 100 uM using supercoiled pBR322 plasmid DNA as substrate incubated for 30 mins by agarose gel electrophoresis analysis
[5] = molecular target: T1, DNA topoisomerase 1 (Escherichia coli (strain K12)); assay: Inhibition of Escherichia coli Top1 assessed as decrease in relaxation of supercoiled pBR322 plasmid DNA at 100 uM using supercoiled pBR322 plasmid DNA as substrate incubated for 15 mins by agarose gel electrophoresis analysis

DNA topoisomerase 2-alpha (Homo sapiens), sequence (P11388 whole entry): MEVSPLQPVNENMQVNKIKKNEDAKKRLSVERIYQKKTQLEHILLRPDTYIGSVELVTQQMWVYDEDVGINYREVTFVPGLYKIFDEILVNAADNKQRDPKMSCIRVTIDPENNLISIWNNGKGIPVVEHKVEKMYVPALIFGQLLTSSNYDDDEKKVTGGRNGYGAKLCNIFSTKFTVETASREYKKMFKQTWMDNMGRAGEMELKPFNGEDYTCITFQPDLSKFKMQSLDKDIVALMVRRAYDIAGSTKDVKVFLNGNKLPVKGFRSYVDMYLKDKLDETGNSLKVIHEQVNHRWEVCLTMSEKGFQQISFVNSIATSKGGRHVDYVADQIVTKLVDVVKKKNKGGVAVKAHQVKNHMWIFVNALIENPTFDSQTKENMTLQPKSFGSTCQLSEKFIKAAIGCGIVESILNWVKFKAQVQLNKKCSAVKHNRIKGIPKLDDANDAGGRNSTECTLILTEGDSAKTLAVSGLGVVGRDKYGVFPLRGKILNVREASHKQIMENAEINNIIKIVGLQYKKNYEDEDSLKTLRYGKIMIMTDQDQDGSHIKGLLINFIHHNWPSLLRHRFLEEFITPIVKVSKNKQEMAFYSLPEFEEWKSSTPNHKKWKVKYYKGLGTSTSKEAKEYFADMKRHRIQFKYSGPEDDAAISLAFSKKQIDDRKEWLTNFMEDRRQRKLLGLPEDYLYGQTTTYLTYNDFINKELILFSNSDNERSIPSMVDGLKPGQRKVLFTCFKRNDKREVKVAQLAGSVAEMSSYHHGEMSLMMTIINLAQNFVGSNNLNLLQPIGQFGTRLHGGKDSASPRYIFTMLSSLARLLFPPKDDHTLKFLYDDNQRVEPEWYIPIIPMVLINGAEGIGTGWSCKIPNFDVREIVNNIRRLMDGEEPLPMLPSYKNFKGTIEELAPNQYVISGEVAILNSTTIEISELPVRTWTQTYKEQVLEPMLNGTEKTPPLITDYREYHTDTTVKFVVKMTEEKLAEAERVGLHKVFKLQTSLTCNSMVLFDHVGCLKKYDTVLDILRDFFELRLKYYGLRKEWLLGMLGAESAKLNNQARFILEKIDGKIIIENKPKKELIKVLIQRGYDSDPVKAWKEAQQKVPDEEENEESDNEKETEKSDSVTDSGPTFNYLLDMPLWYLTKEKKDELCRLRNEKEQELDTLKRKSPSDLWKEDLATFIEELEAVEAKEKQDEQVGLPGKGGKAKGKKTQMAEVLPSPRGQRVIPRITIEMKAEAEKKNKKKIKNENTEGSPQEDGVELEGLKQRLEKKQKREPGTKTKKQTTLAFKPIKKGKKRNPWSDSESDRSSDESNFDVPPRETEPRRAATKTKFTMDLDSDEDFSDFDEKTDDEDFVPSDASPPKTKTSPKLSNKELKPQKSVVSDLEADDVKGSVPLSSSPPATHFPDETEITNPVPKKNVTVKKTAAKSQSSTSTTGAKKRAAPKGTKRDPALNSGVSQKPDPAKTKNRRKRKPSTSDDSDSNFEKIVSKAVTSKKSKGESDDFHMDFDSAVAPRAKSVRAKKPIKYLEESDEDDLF

| Structure (SMILES) | IC50 (MDA-MB-435) [µM] | IC50 (HCT-116) [µM] | IC50 (A549) [µM] | also measured |
| --- | --- | --- | --- | --- |
| COc1ccc2c(c1)cc1n2C(C)(C)CN2C(=O)c3cc(F)ccc3N(C)C12 (configuration not stated) | 10.7 | 1.5 | > 200 | – |
| CN1c2ccccc2C(=O)N2CCn3c(cc4cc(Br)ccc43)C21 (configuration not stated) | 15.9 | 7.3 | 15.2 | – |
| CN1c2ccccc2C(=S)N2CCn3c(cc4cc(F)ccc43)C21 (configuration not stated) | > 200 | > 200 | > 200 | – |
| COc1ccc2c(c1)c(CN1CCN(C)CC1)c1n2CCN2C(=O)c3cc(F)ccc3N(C)C12 (configuration not stated) | 5.82 | 5.5 | 32.9 | – |
| CN1c2ccsc2C(=O)N2CCn3c(cc4cc(O)ccc43)C21 (configuration not stated) | 66.8 | 106 | 30.3 | – |
| CN1c2ccccc2C(=O)N2CCn3c(cc4cc(O)ccc43)C21 (configuration not stated) | 16.8 | 44.3 | 14.5 | – |
| COc1ccc2c(c1)cc1n2CCN2C(=O)c3ccccc3N(C)C12 (configuration not stated) | 20.2 | 12 | 2.7 | – |
| CN1c2ccccc2C(=O)N2CCc3c([nH]c4ccccc34)[C@H]21 | 22.1 | > 200 | > 200 | – |
| CN1c2ccccc2C(=O)N2CCn3c(cc4cc(F)ccc43)C21 (configuration not stated) | > 200 | > 200 | > 200 | – |
| COc1cc2cc3n(c2c(OC)c1OC)CCN1C(=O)c2ccccc2N(C)C31 (configuration not stated) | > 200 | > 200 | > 200 | – |
| COc1ccc2c(c1)cc1n2CCN2C(=O)c3cc(N)ccc3N(C)C12 (configuration not stated) | > 200 | > 200 | > 200 | – |
| CN1c2ccc(F)cc2C(=O)N2CCn3c(cc4cc(OC(F)(F)F)ccc43)C21 (configuration not stated) | > 200 | 0.83 | 95.5 | – |
| COc1ccc2c(c1)cc1n2CCN2C(=O)c3cc(C)ccc3N(C)C12 (configuration not stated) | > 200 | 19.4 | > 200 | – |
| CC[C@@]1(O)C(=O)OCc2c1cc1n(c2=O)Cc2cc3ccccc3nc2-1 [CAMPTOTHECIN] | 2.7 | 0.02 | 2.8 | IC50 (BEL-7404 tumor cell line): 0.4 µM; IC50 [1]: 0.7 µM; IC50 (K562): < 0.003 µM; IC50 [2]: 0.003 µM; Activity [3]: Active; IC50 (PC-3): 2.4 µM; IC50 (SK-HEP1): 0.9 µM; IC50 (NCI-H446): > 200 µM |
| COc1ccc2c(c1)cc1n2CCN2C(=O)c3cc(OC)c(OC)cc3N(C)C12 (configuration not stated) | 23.8 | > 121 | > 200 | – |
| CN1c2ccc(F)cc2C(=O)N2CCn3c(cc4cc(OC5CCCC5)ccc43)C21 (configuration not stated) | > 200 | 57.9 | > 200 | – |
| CSc1ccc2cc3n(c2c1)CCN1C(=O)c2cc(F)ccc2N(C)C31 (configuration not stated) | 85.8 | 9.4 | 8.3 | – |
| [2H]C([2H])([2H])Oc1ccc2c(c1)cc1n2CCN2C(=O)c3cc(F)ccc3N(C)C12 (configuration not stated) | 11.4 | 0.01 | 31.3 | – |
| CN1c2ccc(F)cc2C(=O)N2CCn3c(cc4cc(OC5CCCCC5)ccc43)C21 (configuration not stated) | 50.1 | 66.8 | 174 | – |
| Cc1ccc2c(c1)cc1n2CCN2C(=O)c3ccccc3N(C)C12 (configuration not stated) | 13.3 | 0.03 | > 200 | inhibition [4]: inactive; inhibition [5]: Active |
| CN1c2ccccc2C(=O)N2CCCn3c(cc4cc(O)ccc43)C21 (configuration not stated) | > 200 | > 200 | 111 | – |
| COc1ccc2c(c1)cc1n2CCN2C(=O)c3cc(Cl)ccc3N(C)C12 (configuration not stated) | > 200 | 61.3 | > 200 | – |
| CN1c2ccccc2C(=O)N2CCn3c(cc4cc(Cl)ccc43)C21 (configuration not stated) | 13.5 | 4.4 | 27.7 | inhibition [4]: inactive; inhibition [5]: Active |

| Structure (SMILES) | IC50 (MDA-MB-435) [µM] | IC50 (HCT-116) [µM] | IC50 (A549) [µM] | also measured |
| --- | --- | --- | --- | --- |
| COc1ccc2c(c1)cc1n2CCCN2C(=O)c3ccccc3N(C)C12 (configuration not stated) | 196 | 56 | 32 | – |
| COc1ccc2c(c1)N(C)C1c3cc4cc(OC)ccc4n3CCN1C2=O (configuration not stated) | > 200 | 180 | 30.8 | – |
| COc1ccc2c(c1)cc1n2CCN2C(=O)c3c(ccn3C)N(C)C12 (configuration not stated) | > 200 | 190 | > 200 | – |
| COc1ccc2c(c1)c(C=O)c1n2CCN2C(=O)c3cc(F)ccc3N(C)C12 (configuration not stated) | > 200 | > 200 | 59.2 | – |
| CN1c2ccn(C)c2C(=O)N2CCn3c(cc4cc(O)ccc43)C21 (configuration not stated) | > 200 | > 200 | > 200 | – |
| COc1ccc2c(c1)cc1n2CCN2C(=O)c3cc(Br)ccc3N(C)C12 (configuration not stated) | > 200 | > 200 | > 200 | – |
| CN1c2ccccc2C(=O)N2CCn3c(cc4ccccc43)C21 (configuration not stated) | > 200 | 47.5 to 48.5 | 21.5 | inhibition [4]: inactive; inhibition [5]: Active |
| CN1c2ccc(F)cc2C(=O)N2CCn3c(cc4cc(Cl)ccc43)C21 (configuration not stated) | 143 | 6.7 | 53 | – |
| COc1ccc2c(c1)N(C)C1c3cc4cc(Br)ccc4n3CCN1C2=O (configuration not stated) | > 200 | > 200 | > 200 | – |
| CN1c2ccc(F)cc2C(=O)N2CCn3c(cc4cc(OC5CCC5)ccc43)C21 (configuration not stated) | > 200 | 34.1 | 98.5 | – |
| COc1ccc2c(c1)c(Br)c1n2CCN2C(=O)c3cc(F)ccc3N(C)C12 (configuration not stated) | 89.1 | 9.2 | 12.3 | – |
| CN1c2ccccc2C(=O)N2CCn3c(cc4ccc(Cl)cc43)C21 (configuration not stated) | > 200 | > 200 | > 200 | – |
| COc1ccc2c(c1)cc1n2CCN2C(=O)c3sccc3N(C)C12 (configuration not stated) | 44.6 | 9.5 | 47 | – |
| COc1ccc2c(c1)N(C)C1c3cc4ccccc4n3CCN1C2=O (configuration not stated) | > 200 | 124 | 24.3 | – |
| COc1ccc2c(c1)c(CO)c1n2CCN2C(=O)c3cc(C)ccc3N(C)C12 (configuration not stated) | 41.5 | 5.8 | 72.1 | – |
| Cc1ccc2c(c1)cc1n2CCN2C(=O)c3cc(F)ccc3N(C)C12 (configuration not stated) | 1 | 0.06 | 22.8 | – |
| COc1ccc2c(c1)c(CO)c1n2CCN2C(=O)c3cc(F)ccc3N(C)C12 (configuration not stated) | 22.8 | 5.6 | 6.6 | – |
| CN1c2ccc(F)cc2C(=O)N2CCn3c(cc4cc(Br)ccc43)C21 (configuration not stated) | 97.6 | 28.5 | > 200 | – |
| COc1ccc2c(c1)c(C)c1n2CCN2C(=O)c3cc(F)ccc3N(C)C12 (configuration not stated) | 132 | 21.9 | 13.2 | – |
| Cc1ccc2c(c1)c(Br)c1n2CCN2C(=O)c3ccccc3N(C)C12 (configuration not stated) | 12.3 | 3.3 | 14.1 | – |
| COc1ccc2c(c1)C(=O)N1CCn3c(cc4ccccc43)C1N2C (configuration not stated) | 168 | 49.2 | 15.6 | – |
| COc1ccc2c(c1)c(C=O)c1n2CCN2C(=O)c3cc(C)ccc3N(C)C12 (configuration not stated) | 70.5 | 18.1 | > 200 | – |
| COc1ccc2c(c1)cc1n2C(C)(C)CN2C(=O)c3ccccc3N(C)C12 (configuration not stated) | 86.4 | 6.2 | 181 | – |
